According to ChEMBL document CHEMBL3351601, “2-(4-Chlorobenzyl)-6-arylimidazo[2,1-b][1,3,4]thiadiazoles: synthesis, cytotoxic activity and mechanism of action” (Eur J Med Chem, 2014):
Calls of active or inactive are those of the source. The calls are words filed in the database; no cut-off is given here.

Tests used:
L1210 [1] = assay: Cytotoxicity against mouse L1210 cells after 48 hrs by Coulter counting method; type: functional, cell-based; details: L1210, 48 h
In short: (§1)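 (5–7.5) × 10⁴ tumour cells per well with test compound. Proliferation ran 48 h for L1210 and 72 h for CEM and HeLa, at 37 °C in humidified CO₂. Cells counted in a Coulter counter. IC50 taken as the concentration that inhibited cell proliferation by 50%.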

CCRF-CEM = assay: Cytotoxicity against human CEM cells after 72 hrs by Coulter counting method; type: cell-based; in short: as §1
HeLa [2] = assay: Cytotoxicity against human HeLa cells after 72 hrs by Coulter counting method; type: functional, cell-based; in short: as §1
REH [3] = assay: Cytotoxicity against human REH cells after 48 to 72 hrs; type: functional, cell-based
In short: (§2)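 REH and K562 cells at 0.5 × 10⁵ cells/ml, given 0–10 μM compound, with a DMSO vehicle control. Read at 48 and 72 h by trypan blue dye exclusion (cells precultured 24 h before dosing) and by MTT. Three independent experiments, MTT in duplicate.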

K562 = assay: Cytotoxicity against human K562 cells after 48 to 72 hrs; type: functional, cell-based; in short: as §2
REH [4] = assay: Cell cycle arrest in human REH cells at 0.1 to 1 uM after 48 hrs using propidium iodide by flow cytometry; type: functional, cell-based
In short: (§3)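 REH cells (0.5 × 10⁵ cells/ml) precultured 24 h, then exposed to 0, 0.1, 0.5 or 1 μM compound for 48 h. Harvested, fixed in 70% chilled ethanol, stained with propidium iodide, analysed by flow cytometry, at least 10,000 cells per sample. Phase distribution from histograms, two independent experiments.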

REH [5] = assay: Effect on cell cycle progression in human REH cells at 0.1 to 1 uM after 48 hrs using propidium iodide by flow cytometry; type: functional, cell-based; in short: as §3
REH [6] = assay: Cell cycle arrest in human REH cells assessed as accumulation at sub-G1 phase at 0.1 to 1 uM after 48 hrs using propidium iodide by flow cytometry; type: functional, cell-based; in short: as §3
REH [7] = assay: Induction of apoptosis in human REH cells assessed as ROS production at 1 uM after 5 mins using H2DCFDA by flow cytometry (reference value: 0.11%); type: functional
REH [8] = assay: Induction of apoptosis in human REH cells assessed as ROS production at 1 uM after 15 mins using H2DCFDA by flow cytometry (reference value: 0.11%); type: functional
REH [9] = assay: Induction of apoptosis in human REH cells assessed as ROS production at 1 uM after 30 mins using H2DCFDA by flow cytometry (reference value: 0.11%); type: functional
REH [10] = assay: Induction of apoptosis in human REH cells assessed as ROS production at 1 uM after 60 mins using H2DCFDA by flow cytometry (reference value: 0.11%); type: functional
REH [11] = assay: Induction of apoptosis in human REH cells assessed as ROS production at 1 uM after 5 to 60 mins using H2DCFDA by flow cytometry (reference value: 0.11%); type: functional
REH [12] = assay: Induction of apoptosis in human REH cells assessed as DNA fragmentation at 0.5 uM after 48 hrs by agarose gel electrophoresis; type: functional, cell-based
In short: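 REH cells given 0, 0.1, 0.5, 1 and 5 μM for 48 h, DMSO vehicle control. Cells lysed in Triton X-100/proteinase K buffer at 55 °C for 5 h, then RNase (50 μg/ml) 1 h at 37 °C. DNA precipitated with sodium acetate/isopropanol and run on 2% agarose at 50 V for 3 h.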

REH [13] = assay: Induction of apoptosis in human REH cells assessed as viable cells at 1 uM after 48 hrs using propidium iodide/annexin-V by flow cytometry (reference value: 72.6 %); type: functional; details: read-out: Activity
In short: (§4)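 REH cells given 1 μM compound for 48 h alongside DMSO controls. Harvested, washed in PBS, resuspended in binding buffer (10 mM HEPES pH 7.4, 144 mM NaCl, 25 mM CaCl₂).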

REH [14] = assay: Induction of apoptosis in human REH cells assessed as early apoptotic cells at 1 uM after 48 hrs using propidium iodide/annexin-V by flow cytometry (reference value: 16.2 %); type: functional; in short: as §4
REH [15] = assay: Induction of apoptosis in human REH cells assessed as late apoptotic cells at 1 uM after 48 hrs using propidium iodide/annexin-V by flow cytometry (reference value: 8.7 %); type: functional; in short: as §4
REH [16] = assay: Induction of apoptosis in human REH cells assessed as necrotic cells at 1 uM after 48 hrs using propidium iodide/annexin-V by flow cytometry (reference value: 2.5 %); type: functional; in short: as §4
REH [17] = assay: Induction of apoptosis in human REH cells assessed as loss of mitochodrial membrane potential at 0.5 to 1 uM after 48 hrs using JC-1 staining by flow cytometry; type: functional, cell-based
In short: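 REH cells exposed to 0.5 or 1 μM compound for 48 h, then incubated with 0.5 μM JC-1 for 20 min at 37 °C, washed and read by flow cytometry. Green-to-red fluorescence ratio reported. 2,4-DNP as positive control, DMSO-treated cells as controls. Two independent experiments.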

REH [18] = assay: Cytotoxicity against human REH cells at 0.5 uM after 48 hrs using ethidium bromide staining by live-dead assay relative to 293T cells; type: functional
In short: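 REH and 293T cells seeded at 1 × 10^5/ml, exposed to 0.5 μM compound for 48 h; DMSO vehicle control. Harvested cells stained with ethidium bromide (5 μg/ml), which enters membrane-compromised dead cells, and dead fraction quantified by flow cytometry. REH cultured in RPMI1640, 293T in DMEM, both with 10% FBS, penicillin/streptomycin, 37 °C, 5% CO2.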

[19] = Ratio of melphalan IC50 to compound IC50 for human CEM cells after 48 to 72 hrs by Coulter counter cell counting; details: CCRF-CEM (CEM) cells
HeLa [20] = assay: Ratio of melphalan IC50 to compound IC50 for human HeLa cells after 48 to 72 hrs by Coulter counter cell counting
L1210 [21] = assay: Ratio of melphalan IC50 to compound IC50 for mouse L1210 cells after 48 to 72 hrs by Coulter counter cell counting

| Structure (SMILES) | IC50 (L1210 [1]) | IC50 (CCRF-CEM) | IC50 (HeLa [2]) | other results |
| --- | --- | --- | --- | --- |
| Cc1ccc(-c2nc3sc(Cc4ccc(Cl)cc4)nn3c2Br)cc1 | > 250 µM | > 250 µM | > 250 µM | – |
| Clc1ccc(Cc2nn3cc(-c4ccc(Cl)cc4)nc3s2)cc1 | > 250 µM | > 250 µM | 95 µM | – |
| Cc1ccc(-c2cn3nc(Cc4ccc(Cl)cc4)sc3n2)cc1 | > 250 µM | > 250 µM | > 250 µM | – |
| O=Cc1c(-c2ccc(Br)cc2)nc2sc(Cc3ccc(Cl)cc3)nn12 | 4.6 µM | 4 µM | 4.2 µM | – |
| Clc1ccc(Cc2nn3c(Br)c(-c4ccc(Cl)cc4)nc3s2)cc1 | > 250 µM | > 250 µM | > 250 µM | – |
| Fc1ccc(-c2nc3sc(Cc4ccc(Cl)cc4)nn3c2Br)cc1 | > 250 µM | > 250 µM | > 250 µM | – |
| COc1ccc(-c2cn3nc(Cc4ccc(Cl)cc4)sc3n2)cc1 | 38 µM | > 250 µM | > 250 µM | – |
| N[C@@H](Cc1ccc(N(CCCl)CCCl)cc1)C(=O)O [MELPHALAN] | – | 1.4 µM | – | – |
| Clc1ccc(Cc2nn3c(Br)c(-c4ccc(Cl)cc4Cl)nc3s2)cc1 | 31 µM | 106 µM | 118 µM | – |
| O=[N+]([O-])c1ccc(-c2cn3nc(Cc4ccc(Cl)cc4)sc3n2)cc1 | 214 µM | > 250 µM | > 250 µM | – |
| Cc1ccc(-c2nc3sc(Cc4ccc(Cl)cc4)nn3c2C=O)cc1 | 23 µM | 17 µM | 21 µM | – |
| O=[N+]([O-])c1ccc(-c2nc3sc(Cc4ccc(Cl)cc4)nn3c2Br)cc1 | 94 µM | 73 µM | > 250 µM | – |
| c1ccc([C@H]2CN3CCSC3=N2)cc1 [LEVAMISOLE] | 206 µM | > 250 µM | 250 µM | – |
| Clc1ccc(Cc2nn3c(Br)c(-c4ccc(Br)cc4)nc3s2)cc1 | > 250 µM | 238 µM | 188 µM | – |
| O=Cc1c(-c2ccc([N+](=O)[O-])cc2)nc2sc(Cc3ccc(Cl)cc3)nn12 | 15 µM | 13 µM | 17 µM | – |
| O=Cc1c(-c2cc3ccccc3oc2=O)nc2sc(Cc3ccc(Cl)cc3)nn12 | 0.89 µM | 0.75 µM | 0.9 µM | IC50 (REH [3]): 0.67 µM; IC50 (K562): 0.9 µM; Activity (REH [4]): inactive; Activity (REH [5]): inactive; Activity (REH [6]): Active; Activity (REH [7]): 0.16%; Activity (REH [8]): 0.12%; Activity (REH [9]): 0.13%; Activity (REH [10]): 0.16%; Activity (REH [11]): 36.99%; Activity (REH [12]): Active; viability at 1 µM (REH [13]): 54.8%; Activity (REH [14]): 21.5%; Activity (REH [15]): 14.6%; Activity (REH [16]): 9.1%; Activity (REH [17]): Active; fold change (FC) (REH [18]): 6; selectivity ratio [19]: 3; Ratio IC50 (HeLa [20]): 3; Ratio IC50 (L1210 [21]): 3 |
| Clc1ccc(Cc2nn3cc(-c4ccc(Br)cc4)nc3s2)cc1 | > 250 µM | > 250 µM | > 250 µM | – |
| Fc1ccc(-c2cn3nc(Cc4ccc(Cl)cc4)sc3n2)cc1 | > 250 µM | > 250 µM | > 250 µM | – |
| N#CSc1c(-c2ccc(Br)cc2)nc2sc(Cc3ccc(Cl)cc3)nn12 | 81 µM | 61 µM | 22 µM | – |

| Structure (SMILES) | IC50 (L1210 [1]) | IC50 (CCRF-CEM) | IC50 (HeLa [2]) | other results |
| --- | --- | --- | --- | --- |
| Cc1ccc(-c2nc3sc(Cc4ccc(Cl)cc4)nn3c2SC#N)cc1 | 32 µM | 22 µM | 22 µM | – |
| O=Cc1c(-c2ccc(Cl)cc2)nc2sc(Cc3ccc(Cl)cc3)nn12 | 15 µM | 5.8 µM | 16 µM | – |
| O=Cc1c(-c2ccc(Cl)cc2Cl)nc2sc(Cc3ccc(Cl)cc3)nn12 | 82 µM | 79 µM | 64 µM | – |
| O=c1oc2ccccc2cc1-c1cn2nc(Cc3ccc(Cl)cc3)sc2n1 | > 10 µM | > 10 µM | > 10 µM | – |
| COc1ccc(-c2nc3sc(Cc4ccc(Cl)cc4)nn3c2SC#N)cc1 | 16 µM | 10 µM | 9 µM | – |
| N#CSc1c(-c2ccc([N+](=O)[O-])cc2)nc2sc(Cc3ccc(Cl)cc3)nn12 | 50 µM | 20 µM | 16 µM | – |
| COc1ccc(-c2nc3sc(Cc4ccc(Cl)cc4)nn3c2C=O)cc1 | 5.3 µM | 3.8 µM | 6 µM | – |
| N#CSc1c(-c2ccc(F)cc2)nc2sc(Cc3ccc(Cl)cc3)nn12 | 23 µM | 24 µM | 20 µM | – |
| N#CSc1c(-c2ccc(Cl)cc2)nc2sc(Cc3ccc(Cl)cc3)nn12 | 49 µM | 30 µM | 20 µM | – |
| COc1ccc(-c2nc3sc(Cc4ccc(Cl)cc4)nn3c2Br)cc1 | 63 µM | 58 µM | 66 µM | – |
| Clc1ccc(Cc2nn3cc(-c4ccc(Cl)cc4Cl)nc3s2)cc1 | 247 µM | > 250 µM | 109 µM | – |
| O=Cc1c(-c2ccccc2)nc2sc(Cc3ccc(Cl)cc3)nn12 | 20 µM | 22 µM | 45 µM | – |
| Clc1ccc(Cc2nn3cc(-c4ccccc4)nc3s2)cc1 | > 250 µM | > 250 µM | > 250 µM | – |
| O=c1oc2ccccc2cc1-c1nc2sc(Cc3ccc(Cl)cc3)nn2c1Br | 5.2 µM | 3.7 µM | 4.5 µM | – |
| O=Cc1c(-c2ccc(F)cc2)nc2sc(Cc3ccc(Cl)cc3)nn12 | 20 µM | 17 µM | 20 µM | – |
| N#CSc1c(-c2ccc(Cl)cc2Cl)nc2sc(Cc3ccc(Cl)cc3)nn12 | 49 µM | 46 µM | 18 µM | – |
| N#CSc1c(-c2ccccc2)nc2sc(Cc3ccc(Cl)cc3)nn12 | 24 µM | 14 µM | 12 µM | – |
| Clc1ccc(Cc2nn3c(Br)c(-c4ccccc4)nc3s2)cc1 | > 250 µM | > 250 µM | > 250 µM | – |
| N#CSc1c(-c2cc3ccccc3oc2=O)nc2sc(Cc3ccc(Cl)cc3)nn12 | 1.3 µM | 1.4 µM | 1 µM | IC50 (REH [3]): 6.2 µM; IC50 (K562): 3.1 µM |
